Tested on: Fibroblast
Test: Multiplex assay against human fibroblast
Format: toxicity, cell-based
Summary of the method: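 Hoechst33342, BioTracker Green Microtubule Cytoskeleton Dye, MitoTracker Red and Annexin V Alexa Fluor 680 were added to live cells at seeding, and imaging on a CQ1 microscope at 37°C and 5% CO2 followed compound addition. Gating by CellPathfinder machine learning separated cells into Hoechst high-intensity objects or normal cells, then normal cells into healthy, pyknosed or fragmented nuclei, then pyknosed cells into mitotic or apoptotic. Per cents of healthy-nucleus cells are reported for the tubulin, mitochondrial-mass and membrane-permeability phenotypes.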

[1] = 12 h, 1 µM, compound concentration 1 uM, replicate 1
[2] = 12 h, 1 µM, compound concentration 1 uM, replicate 2
[3] = 12 h, 10 µM, compound concentration 10 uM, replicate 1
[4] = 12 h, 10 µM, compound concentration 10 uM, replicate 2
[5] = 24 h, 1 µM, compound concentration 1 uM, replicate 1
[6] = 24 h, 1 µM, compound concentration 1 uM, replicate 2
[7] = 24 h, 10 µM, compound concentration 10 uM, replicate 1
[8] = 24 h, 10 µM, compound concentration 10 uM, replicate 2
[9] = 48 h, 1 µM, compound concentration 1 uM, replicate 1
[10] = 48 h, 1 µM, compound concentration 1 uM, replicate 2
[11] = 48 h, 10 µM, compound concentration 10 uM, replicate 1
[12] = 48 h, 10 µM, compound concentration 10 uM, replicate 2

## CC(C)(C)c1ccc(S(=O)(=O)Nc2ccc(Cl)cc2C(=O)c2cc[n+]([O-])cc2)cc1 [VERCIRNON]
[1]
  Population Apoptotic (%): 63%
  Population Fragmented Nuclei (%): 19%
  Population Healthy Nuclei (%): 65%
  Population Hoechst High Intensity Objects (%): 2%
  Population Membrane Permeable-Phenotype (%): 1%
  Population Mitochondria Different-Phenotype (%): 3%
  Population Mitotic Cells (%): 36%
  Population Normal (%): 97%
  Population Pyknosed Nuclei (%): 15%
  Population Tubulin-Different-Phenotype (%): 20%
  Total Cell Count: 148
[2]
  Population Apoptotic (%): 50%
  Population Fragmented Nuclei (%): 27%
  Population Healthy Nuclei (%): 46%
  Population Hoechst High Intensity Objects (%): 7%
  Population Membrane Permeable-Phenotype (%): 6%
  Population Mitochondria Different-Phenotype (%): 1%
  Population Mitotic Cells (%): 50%
  Population Normal (%): 92%
  Population Pyknosed Nuclei (%): 25%
  Population Tubulin-Different-Phenotype (%): 41%
  Total Cell Count: 152
[3]
  Population Apoptotic (%): 59%
  Population Fragmented Nuclei (%): 14%
  Population Healthy Nuclei (%): 64%
  Population Hoechst High Intensity Objects (%): 3%
  Population Membrane Permeable-Phenotype (%): 3%
  Population Mitochondria Different-Phenotype (%): 1%
  Population Mitotic Cells (%): 40%
  Population Normal (%): 96%
  Population Pyknosed Nuclei (%): 21%
  Population Tubulin-Different-Phenotype (%): 46%
  Total Cell Count: 107
[4]
  Population Apoptotic (%): 48%
  Population Fragmented Nuclei (%): 30%
  Population Healthy Nuclei (%): 44%
  Population Hoechst High Intensity Objects (%): 5%
  Population Membrane Permeable-Phenotype (%): 8%
  Population Mitochondria Different-Phenotype (%): 10%
  Population Mitotic Cells (%): 51%
  Population Normal (%): 94%
  Population Pyknosed Nuclei (%): 25%
  Population Tubulin-Different-Phenotype (%): 66%
  Total Cell Count: 114
[5]
  Population Apoptotic (%): 55%
  Population Fragmented Nuclei (%): 23%
  Population Healthy Nuclei (%): 62%
  Population Hoechst High Intensity Objects (%): 0%
  Population Membrane Permeable-Phenotype (%): 4%
  Population Mitochondria Different-Phenotype (%): 1%
  Population Mitotic Cells (%): 45%
  Population Normal (%): 99%
  Population Pyknosed Nuclei (%): 14%
  Population Tubulin-Different-Phenotype (%): 27%
  Total Cell Count: 141
[6]
  Population Apoptotic (%): 54%
  Population Fragmented Nuclei (%): 25%
  Population Healthy Nuclei (%): 57%
  Population Hoechst High Intensity Objects (%): 7%
  Population Membrane Permeable-Phenotype (%): 7%
  Population Normal (%): 92%
  Population Pyknosed Nuclei (%): 16%
  Population Tubulin-Different-Phenotype (%): 40%
  Total Cell Count: 142
[7]
  Population Apoptotic (%): 66%
  Population Fragmented Nuclei (%): 16%
  Population Healthy Nuclei (%): 66%
  Population Hoechst High Intensity Objects (%): 1%
  Population Membrane Permeable-Phenotype (%): 4%
  Population Mitochondria Different-Phenotype (%): 2%
  Population Mitotic Cells (%): 33%
  Population Normal (%): 98%
  Population Pyknosed Nuclei (%): 16%
  Population Tubulin-Different-Phenotype (%): 40%
  Total Cell Count: 114
[8]
  Population Apoptotic (%): 41%
  Population Fragmented Nuclei (%): 32%
  Population Healthy Nuclei (%): 42%
  Population Hoechst High Intensity Objects (%): 0%
  Population Membrane Permeable-Phenotype (%): 21%
  Population Mitochondria Different-Phenotype (%): 9%
  Population Mitotic Cells (%): 58%
  Population Normal (%): 99%
  Population Pyknosed Nuclei (%): 24%
  Population Tubulin-Different-Phenotype (%): 82%
  Total Cell Count: 120
[9]
  Population Apoptotic (%): 61%
  Population Fragmented Nuclei (%): 29%
  Population Healthy Nuclei (%): 58%
  Population Hoechst High Intensity Objects (%): 1%
  Population Membrane Permeable-Phenotype (%): 1%
  Population Mitochondria Different-Phenotype (%): 1%
  Population Mitotic Cells (%): 38%
  Population Normal (%): 98%
  Population Pyknosed Nuclei (%): 12%
  Population Tubulin-Different-Phenotype (%): 25%
  Total Cell Count: 151
[10]
  Population Apoptotic (%): 62%
  Population Fragmented Nuclei (%): 32%
  Population Healthy Nuclei (%): 55%
  Population Hoechst High Intensity Objects (%): 6%
  Population Membrane Permeable-Phenotype (%): 6%
  Population Mitochondria Different-Phenotype (%): 9%
  Population Mitotic Cells (%): 37%
  Population Normal (%): 93%
  Population Pyknosed Nuclei (%): 11%
  Population Tubulin-Different-Phenotype (%): 37%
  Total Cell Count: 145
[11]
  Population Apoptotic (%): 62%
  Population Fragmented Nuclei (%): 22%
  Population Healthy Nuclei (%): 64%
  Population Hoechst High Intensity Objects (%): 2%
  Population Membrane Permeable-Phenotype (%): 1%
  Population Mitochondria Different-Phenotype (%): 0%
  Population Mitotic Cells (%): 37%
  Population Normal (%): 97%
  Population Pyknosed Nuclei (%): 13%
  Population Tubulin-Different-Phenotype (%): 38%
  Total Cell Count: 120
[12]
  Population Apoptotic (%): 46%
  Population Fragmented Nuclei (%): 42%
  Population Healthy Nuclei (%): 46%
  Population Hoechst High Intensity Objects (%): 4%
  Population Membrane Permeable-Phenotype (%): 16%
  Population Mitochondria Different-Phenotype (%): 12%
  Population Mitotic Cells (%): 53%
  Population Normal (%): 95%
  Population Pyknosed Nuclei (%): 11%
  Population Tubulin-Different-Phenotype (%): 72%
  Total Cell Count: 122

— ChEMBL document CHEMBL5058577, “EUbOPEN Chemogenomics Library 2 (Multiplex)” (2022)
